Source: ChEMBL document CHEMBL1131340, “alpha-Substituted malonester amides: tools to define the relationship between ACAT inhibition and adrenal toxicity” (J Med Chem, 1998)

Legend:
Rattus norvegicus [1] = test: Percent change in total cholesterol level in cholic acid (0.5%),cholesterol(1.5%),peanut oil(5.5%) fed rats at 30 mg/kg.; format: functional
Outline: (§1)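 Acute screen (APCC) in male Sprague-Dawley rats, 200–225 g. Compound given orally as a suspension in water with carboxymethylcellulose (1.5%) and Tween-20 (0.2%). Rats then ate a high-fat, high-cholesterol PCC meal (peanut oil 5.5%, cholesterol 1.5%, cholic acid 0.5%). Plasma total cholesterol measured and expressed as percent change from controls.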

Rattus norvegicus [2] = test: Percent of high density lipoprotein cholesterol was in cholesterol fed rat at the dose of 30 mg/kg; format: functional
Rattus norvegicus [3] = test: Percent change in total cholesterol level in cholic acid (0.5%),cholesterol(1.5%),peanut oil(5.5%) fed rats at 3 mg/kg.; format: functional; outline: as §1
[4] = molecular target: T1, Sterol O-acyltransferase 1 (Rattus norvegicus, UniProt O70536); test: In vitro Acyl coenzyme A:cholesterol acyltransferase inhibition in hepatic microsomes isolated from cholesterol-fed rats; set-up: species or system Liver
T1 sequence (O70536 whole entry): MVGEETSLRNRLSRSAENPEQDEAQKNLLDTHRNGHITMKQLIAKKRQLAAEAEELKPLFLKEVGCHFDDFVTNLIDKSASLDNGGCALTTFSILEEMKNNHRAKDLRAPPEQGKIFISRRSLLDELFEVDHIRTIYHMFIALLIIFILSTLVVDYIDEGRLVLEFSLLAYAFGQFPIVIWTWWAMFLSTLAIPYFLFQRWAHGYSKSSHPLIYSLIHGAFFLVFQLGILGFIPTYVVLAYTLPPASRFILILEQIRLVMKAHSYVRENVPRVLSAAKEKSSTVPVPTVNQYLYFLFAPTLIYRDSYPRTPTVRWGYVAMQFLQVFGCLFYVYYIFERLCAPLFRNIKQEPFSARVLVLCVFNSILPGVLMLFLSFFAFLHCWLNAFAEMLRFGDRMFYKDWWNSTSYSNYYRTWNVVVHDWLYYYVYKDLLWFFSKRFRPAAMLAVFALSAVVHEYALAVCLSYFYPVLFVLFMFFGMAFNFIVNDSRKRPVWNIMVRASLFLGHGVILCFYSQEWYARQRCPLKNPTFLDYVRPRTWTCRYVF
Outline: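 Hepatic microsomes from cholesterol-fed rats (LAI screen); ACAT inhibition reported as IC50.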

Rattus norvegicus [5] = test: Percent of non high density lipoprotein cholesterol measured in cholesterol fed rat at the dose of 30 mg/kg; format: functional
Rattus norvegicus [6] = species: Rattus norvegicus; test: Percent of non high density lipoprotein cholesterol was measured in cholesterol fed rat by using oleic acid vehicle; format: functional
Outline: (§2)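 Chronic PCC rat screen with drug and PCC diet given together for 7 days. Compound dosed either in an aqueous carboxymethylcellulose vehicle (PCC-CMC) or in an oleic acid vehicle (PCC-OA). Change in plasma non-HDL-C measured.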

[7] = molecular target: T2, Acyl-CoA:cholesterol acyltransferase (Oryctolagus cuniculus) (UniProt Q95214); test: Percent inhibition of cholesterol of ACAT by ABIO bioassay at the dose of 25 mg/kg in rabbits.; format: functional, organism-based; set-up: dose 25 mg/kg
T2 sequence (whole entry): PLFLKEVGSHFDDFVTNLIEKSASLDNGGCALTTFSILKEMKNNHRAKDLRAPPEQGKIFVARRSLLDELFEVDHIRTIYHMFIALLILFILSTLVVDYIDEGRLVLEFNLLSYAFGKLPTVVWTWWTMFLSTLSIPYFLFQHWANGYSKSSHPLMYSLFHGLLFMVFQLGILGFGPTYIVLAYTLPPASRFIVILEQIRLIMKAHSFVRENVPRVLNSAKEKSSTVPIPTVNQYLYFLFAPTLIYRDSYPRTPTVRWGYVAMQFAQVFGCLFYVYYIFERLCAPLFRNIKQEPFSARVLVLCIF
Outline: (§3)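 Oral bioactivity (ABIO) in male New Zealand White rabbits, 1.2–1.5 kg. Compound given at 25 or 50 mg/kg in the daily meal (3% peanut oil, 3% coconut oil). Plasma extracts incubated with rat liver microsomes and ACAT reaction inhibition expressed as relative percent inhibition.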

[8] = molecular target: T2, Acyl-CoA:cholesterol acyltransferase (Oryctolagus cuniculus); test: Percent inhibition of cholesterol of ACAT by ABIO bioassay at the dose of 50 mg/kg in rabbits.; format: functional, organism-based; set-up: dose 50 mg/kg; outline: as §3
Oryctolagus cuniculus [9] = test: Plasma drug levels at the dose of 50 mg/kg in rabbit; format: functional, organism-based; set-up: dose 50 mg/kg
Outline: (§4)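 Male New Zealand White rabbits, 1.2–1.5 kg, dosed at 25 or 50 mg/kg in the daily meal (3% peanut oil, 3% coconut oil). Blood taken predose and at intervals up to 24 h. Plasma solvent-extracted and assayed by HPLC–UV; limit of quantitation 20 ng/mL.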

Rattus norvegicus [10] = species: Rattus norvegicus; test: Percent of non high density lipoprotein cholesterol was measured in cholesterol fed rat by using aqueous vehicle; format: functional; outline: as §2
Rattus norvegicus [11] = test: Percent of total cholesterol was measured in cholesterol fed rat at the dose of 30 mg/kg
Oryctolagus cuniculus [12] = test: Plasma drug levels at the dose of 25 mg/kg in rabbit; format: functional, organism-based; set-up: dose 25 mg/kg; outline: as §4
Rattus norvegicus [13] = test: Percent of total cholesterol was measured in cholesterol fed rat at the dose of 3 mg/kg
Rattus norvegicus [14] = test: Percent of non high density lipoprotein cholesterol measured in cholesterol fed rat at the dose of 10 mg/kg; format: functional
Rattus norvegicus [15] = test: Percent of high density lipoprotein cholesterol was measured in cholesterol fed rat at the dose of 10 mg/kg; format: functional
Rattus norvegicus [16] = test: Percent of high density lipoprotein cholesterol was in cholesterol fed rat at the dose of 10 mg/kg; format: functional

CCCCCCCCCCCCCCCCOC(=O)C(C(=O)Nc1c(C(C)C)cccc1C(C)C)c1ccccc1 (stereo unspecified)
Delta TC (Rattus norvegicus [1]): -26%

CCCCCCCCCCCCC(C)OC(=O)C(C(=O)Nc1c(OC)cc(OC)cc1OC)c1ccccc1 (stereo unspecified)
Of HDL-C (Rattus norvegicus [2]): 272% | Delta TC (Rattus norvegicus [3]): -48% | IC50 [4]: 30 nM | Delta TC (Rattus norvegicus [1]): -59% | Of non-HDL-C (Rattus norvegicus [5]): -85%

CCCCC(C)(C)OC(=O)C(C(=O)Nc1c(C(C)C)cccc1C(C)C)c1ccccc1 (stereo unspecified)
Delta TC (Rattus norvegicus [3]): -65% | Delta TC (Rattus norvegicus [1]): -72%

CCCCCCCCCCC(C)OC(=O)C(C(=O)Nc1c(C(C)C)cccc1C(C)C)c1ccccc1 (stereo unspecified)
Of HDL-C (Rattus norvegicus [2]): 97% | IC50 [4]: 13 nM | Delta TC (Rattus norvegicus [1]): -37% | Of non-HDL-C (Rattus norvegicus [5]): -64%

CCOC(=O)C(C)(C)C(=O)Nc1c(C(C)C)cccc1C(C)C
IC50 [4]: > 1000 nM | Delta TC (Rattus norvegicus [1]): -24%

CCCCCCCCCCCCOC(=O)C(C(=O)Nc1c(C(C)C)cccc1C(C)C)c1ccccc1 (stereo unspecified)
Non-HDL-C (Rattus norvegicus [6]): -54% | inhibition [7]: 99% | Of HDL-C (Rattus norvegicus [2]): 148% | inhibition [8]: 100% | Plasma level (Oryctolagus cuniculus [9]): 140 ng/mL | Non-HDL-C (Rattus norvegicus [10]): -54% | TC (Rattus norvegicus [11]): -63% | Delta TC (Rattus norvegicus [3]): -29% | IC50 [4]: 10 nM | Plasma level (Oryctolagus cuniculus [12]): 131 ng/mL | TC (Rattus norvegicus [13]): -29% | Delta TC (Rattus norvegicus [1]): -63% | Of non-HDL-C (Rattus norvegicus [5]): -80%

CCCCCCCCCCCCOC(=O)C(C(=O)Nc1c(C(C)C)cc(C(C)C)cc1C(C)C)c1ccccn1 (stereo unspecified)
IC50 [4]: 180 nM | Delta TC (Rattus norvegicus [1]): -9%

CCCOC(=O)C(C(=O)Nc1c(C(C)C)cccc1C(C)C)c1ccccc1 (stereo unspecified)
IC50 [4]: > 1000 nM | Delta TC (Rattus norvegicus [1]): -20%

CCCCCCCCCCCCC(C)(C)OC(=O)C(C(=O)Nc1c(C(C)C)cccc1C(C)C)c1ccccc1 (stereo unspecified)
IC50 [4]: 12 nM | Delta TC (Rattus norvegicus [1]): -26%

CCCCCCCCCCCCOC(=O)C(C(=O)Nc1c(C(C)C)cccc1C(C)C)c1ccccn1 (stereo unspecified)
IC50 [4]: 8 nM | Delta TC (Rattus norvegicus [1]): -43%

CCCCCCCCCCCCCCOC(=O)C(C(=O)Nc1c(C(C)C)cccc1C(C)C)c1ccccc1 (stereo unspecified)
Of HDL-C (Rattus norvegicus [2]): 28% | IC50 [4]: 16 nM | Delta TC (Rattus norvegicus [1]): -49% | Of non-HDL-C (Rattus norvegicus [5]): -57%

CCCCCCCCCCCCC(C)(C)OC(=O)C(C(=O)Nc1c(OC)cc(OC)cc1OC)c1ccccc1 (stereo unspecified)
IC50 [4]: 20 nM

CCCCCCCCCCCCOC(=O)C(C(=O)Nc1c(C(C)C)cc(C(C)C)cc1C(C)C)c1ccccc1 (stereo unspecified)
IC50 [4]: 56 nM | Delta TC (Rattus norvegicus [1]): -21%

CCCCCCCCCCCCC(C)OC(=O)C(C(=O)Nc1c(C(C)C)cccc1C(C)C)c1ccccc1 (stereo unspecified)
Of HDL-C (Rattus norvegicus [2]): 215% | Delta TC (Rattus norvegicus [3]): -46% | Delta TC (Rattus norvegicus [1]): -61% | Of non-HDL-C (Rattus norvegicus [5]): -75%

CCOC(=O)C(C(=O)Nc1c(C(C)C)cccc1C(C)C)c1ccccc1 (stereo unspecified)
IC50 [4]: > 5000 nM | Delta TC (Rattus norvegicus [1]): -23%

CCCCCCCCCCCCOC(=O)C(F)C(=O)Nc1c(C(C)C)cccc1C(C)C (stereo unspecified)
IC50 [4]: 32 nM | Delta TC (Rattus norvegicus [1]): -36%

CCCCCCCCCCCCOC(=O)C(C(=O)Nc1c(OC)cc(OC)cc1OC)c1ccccc1 (stereo unspecified)
Of HDL-C (Rattus norvegicus [2]): 127% | Delta TC (Rattus norvegicus [3]): -51% | Delta TC (Rattus norvegicus [1]): -51% | Of non-HDL-C (Rattus norvegicus [5]): -71%

CCCCCCCCCCCCC(C)OC(=O)C(C)(C)C(=O)Nc1c(C(C)C)cccc1C(C)C (stereo unspecified)
IC50 [4]: 21 nM

CCCCCCCCCOC(=O)C(C(=O)Nc1c(C(C)C)cccc1C(C)C)c1ccccc1 (stereo unspecified)
Delta TC (Rattus norvegicus [3]): -53% | IC50 [4]: 12 nM | Delta TC (Rattus norvegicus [1]): -67%

CCCCCCCCCCCCCCC(C)(C)OC(=O)C(C(=O)Nc1c(C(C)C)cccc1C(C)C)c1ccccc1 (stereo unspecified)
IC50 [4]: 72 nM | Delta TC (Rattus norvegicus [1]): -37%

CCCCCC(C)OC(=O)C(C(=O)Nc1c(C(C)C)cccc1C(C)C)c1ccccc1 (stereo unspecified)
Delta TC (Rattus norvegicus [3]): -61% | IC50 [4]: 40 nM | Delta non HDL-C (Rattus norvegicus [14]): -18% | Delta TC (Rattus norvegicus [1]): -67% | Delta HDL-C (Rattus norvegicus [15]): -1%

CCCCCCCCOC(=O)C(C(=O)Nc1c(C(C)C)cccc1C(C)C)c1ccccc1 (stereo unspecified)
Delta TC (Rattus norvegicus [3]): -46% | Delta TC (Rattus norvegicus [1]): -56%

CCCCCCCCCCCCCCCCCCOC(=O)C(C(=O)Nc1c(C(C)C)cccc1C(C)C)c1ccccc1 (stereo unspecified)
IC50 [4]: 200 nM | Delta TC (Rattus norvegicus [1]): -25%

CCCCCCCOC(=O)C(C(=O)Nc1c(C(C)C)cccc1C(C)C)c1ccccc1 (stereo unspecified)
Of HDL-C (Rattus norvegicus [16]): 2% | Delta TC (Rattus norvegicus [3]): -47% | IC50 [4]: 50 nM | Of non-HDL-C (Rattus norvegicus [14]): -21% | Delta TC (Rattus norvegicus [1]): -71%

CCCCCCCCCCOC(=O)C(C(=O)Nc1c(C(C)C)cccc1C(C)C)c1ccccc1 (stereo unspecified)
Of HDL-C (Rattus norvegicus [16]): -5% | Delta TC (Rattus norvegicus [3]): -27% | IC50 [4]: 13 nM | Of non-HDL-C (Rattus norvegicus [14]): 21% | Delta TC (Rattus norvegicus [1]): -58%

CCOC(=O)C(F)C(=O)Nc1c(C(C)C)cccc1C(C)C (stereo unspecified)
IC50 [4]: > 1000 nM | Delta TC (Rattus norvegicus [1]): 1%
